# Screening data deposited in PubChem BioAssay by Johns Hopkins Ion Channel Center.
# MrgX1 ag: human MrgX1 receptor agonism, primary screen | MrgX1-HEK293 cells, Fluo-4 calcium fluorescence, agonist mode; stronger effect = higher value | B-score at 10 µM | 310,000 compounds, 0.44% hits | AID 588627;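 active means calcium response B-score plate-corrected fluorescence ratio at least 3 library SD, with starting fluorescence B-score inside 5 SD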
# Target sequence (Q96LB2 whole entry, looked up): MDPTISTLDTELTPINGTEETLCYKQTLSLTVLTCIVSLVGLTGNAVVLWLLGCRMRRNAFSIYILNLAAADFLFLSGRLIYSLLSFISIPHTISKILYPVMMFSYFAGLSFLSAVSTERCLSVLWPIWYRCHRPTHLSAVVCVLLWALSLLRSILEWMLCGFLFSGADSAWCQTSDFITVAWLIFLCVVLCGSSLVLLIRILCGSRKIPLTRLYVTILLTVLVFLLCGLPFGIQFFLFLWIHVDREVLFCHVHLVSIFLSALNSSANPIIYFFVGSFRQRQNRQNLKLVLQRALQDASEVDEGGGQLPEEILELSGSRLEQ
#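 System: HEK293 cells stably expressing human MrgX1 receptor; Dosing: test compound in the initial addition of three; Schedule: overnight plating, then 30 min 37 °C plus 30 min room-temperature dye loading; Detection: kinetic calcium dye fluorescence, Fluo-4 NW; Controls: per-plate positive and negative controls for Z′ factor.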
# RGS4 block: human RGS4 inhibition | P49798 | HEK293 M3R/RGS4 inducible, Fluo-4 calcium flux; stronger effect = higher value; triggered by carbachol at its EC20 | B-score at 10 µM | 310,000 compounds, 0.45% hits | AID 463165;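 active means B-score, a plate-corrected calcium signal, over three deviations above library mean, with baseline fluorescence within five deviations of library mean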;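 further: RGS4 expression induced by doxycycline in cells with stable M3 receptor; B-score is computed from the integrated fluorescence ratio over baseline after carbachol; higher B-score means a larger calcium signal and so more RGS4 inhibition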
# Target sequence (P49798 whole entry, looked up): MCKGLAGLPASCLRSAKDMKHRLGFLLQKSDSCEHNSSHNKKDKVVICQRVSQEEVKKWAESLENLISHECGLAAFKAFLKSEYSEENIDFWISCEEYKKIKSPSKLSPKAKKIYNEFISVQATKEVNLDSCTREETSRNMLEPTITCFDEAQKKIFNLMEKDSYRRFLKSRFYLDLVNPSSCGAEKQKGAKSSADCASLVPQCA
# RGS4 pot: RGS4 potentiation or activation; HEK293 M3R/inducible RGS4, carbachol calcium flux Fluo4; stronger effect = lower value; 310,000 compounds, 0.92% hits; AID 463111; B-score at 10 µM;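 active means B-score of the integrated calcium signal more than 4 SD below the library mean, with starting fluorescence not abnormally high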;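 further: negative B-score means reduced calcium response which marks RGS4 activation or potentiation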
#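 Assay system: Inducible-RGS4 HEK293 cells carrying M3 receptor | Schedule: Compound preincubation 20 min at room temperature before agonist | Signal: Kinetic calcium fluorescence imaging with Fluo4-AM dye, 2 µM | Read-out basis: B score from integrated fluorescence ratio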
# MrgX1 allo act: allosterically activates human MrgX1 receptor signaling | AID 588675 | Q96LB2 | B-score at 10 µM | MrgX1-HEK293, Fluo-4 calcium flux, FDSS; stronger effect = higher value | 310,000 compounds, 0.63% hits;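 active means plate-corrected calcium response at least 3 library SD above typical, normal starting fluorescence, not activating the receptor alone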;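 further: compound read alongside a low EC10 to EC30 dose of BAM8-22 agonist; peak minus trough fluorescence over baseline measured at the second addition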
# MrgX1 antagonist: blocks BAM8-22 activation of human MrgX1 receptor; AID 588676; MRGX1-HEK293 calcium flux, Fluo-4, BAM8-22 antagonism; stronger effect = lower value; Q96LB2; 310,000 compounds, 1.3% hits; B-score at 10 µM;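 active means calcium-response B-score plate-corrected more than 3 library SD below zero, starting fluorescence within 5 deviations, no agonist response on first addition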;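 further: peak minus trough fluorescence over baseline after final BAM8-22 challenge near maximal dose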
# * hit, by the source's call; i = inactive; . = no result given; ! = not active in a repeat. In the library only some 3.5% were active in any assay of this set; here they are far more common.
SMILES,MrgX1 ag,RGS4 block,RGS4 pot,MrgX1 allo act,MrgX1 antagonist
CCC(C)NC(=O)c1ccc(CN2CCc3ccccc3C2)cc1 (stereo unspecified),i,i,-7.5*,i,i
O=S(=O)(Nc1ncccn1)c1ccc(-n2cnnn2)cc1,i,i,i,i,i
Cc1noc(NS(=O)(=O)c2ccc(NC(=O)C(F)(F)C(F)(F)C(F)(F)F)cc2)c1C,i,i,i,i,i
CCC1CCCCN1CCCNS(=O)(=O)c1ccc2c(c1)oc(=O)n2C (stereo unspecified),i,i,i,18*,i
CCOC(=O)C1=C(Cc2ccc(C)cc2)C(=O)c2ccccc2C1=O,86*,i,i,i,i
Cc1ccc(NC(=O)CN(C)C(=O)COC(=O)CNS(=O)(=O)c2ccc(Br)cc2Cl)cc1,59*,i,i,i,i
COc1ccc(-c2cc(C(=O)N(C)CCc3ccc(OC)c(OC)c3)c3ccccc3n2)cc1,i,i,i,i,i
O=C(NCc1ccco1)c1sc(=S)n2c1[nH]c(=O)c1ccccc12,57*,i,i,i,i
Cc1ccc(-n2nc3c(=O)n(C(C)C(=O)NCCCc4ccccc4)nc(C)c3c2C)cc1 (stereo unspecified),i,i,i,i,-4.5*
Cc1ccc(-c2nc(CSc3nc4ccccc4c(=O)n3C)cs2)cc1,i,i,-7*,i,i
COc1ccccc1C(C#N)N1N=C(C)CC1c1ccccc1 (stereo unspecified),28*,i,i,i,i
CCn1c(Cl)c(C=O)s/c1=N\S(=O)(=O)c1ccccc1,31*,i,i,i,i
FC(F)Sc1ccc(NC(=S)NC(c2ccccc2)c2ccccc2)cc1,i,i,i,i,i
O=C(Nc1nc2c(F)cc(F)cc2s1)c1ccc([N+](=O)[O-])o1,i,i,i,8.6*,i
C/C(=N\NC(=O)COc1ccc(C)cc1[N+](=O)[O-])c1cccs1,i,i,i,i,-6.5*
CC1=CC(=O)C=C(C)C1=NOS(=O)(=O)c1ccccc1,.,i,i,.,.
O=C(Nc1cc(C(F)(F)F)ccc1N1CCOCC1)c1ccc(F)cc1,i,i,i,i,i
CCc1ccc(NC(=O)CCCNC(=O)Cn2cnc3sc(C)c(C)c3c2=O)cc1,i,i,i,i,i
COc1ccccc1C(=O)NC(CCSC)C(=O)OC(C)C(N)=O (stereo unspecified),i,i,i,12*,i
O=c1c2cnn(-c3ccccc3Cl)c2ncn1Cc1cccnc1,i,i,i,i,i
CC(=O)NC(Cc1ccc(F)cc1)C(=O)NC1CCN(C(=O)Nc2cccc(C)c2)CC1 (stereo unspecified),i,i,i,i,i
COc1ccc(S(=O)(=O)N2CCCC(C(=O)N3CCOCC3)C2)cc1C (stereo unspecified),i,i,i,i,i
Cc1cc(/C=c2\sc3nc4ccccc4n3c2=O)c(C)n1-c1ccc(C(=O)O)cc1,.,i,-7.3*,.,.
CN(C)c1ccc(C(CNC(=O)c2ccc(-c3ccccc3)cc2)N2CCOCC2)cc1 (stereo unspecified),i,i,i,i,i
CC(=O)OCCCCCCCCCCC[N+]1(C)CCCCC1,i,i,-8.9*,i,i
SMILES,MrgX1 ag,RGS4 block,RGS4 pot,MrgX1 allo act,MrgX1 antagonist
CC(C)CN1C(=O)/C(=C(/C#N)C(=O)NC2CCCCC2)c2ccccc21,i,i,i,8.2*,i
CCOC(=O)c1c(NC(=O)COC(=O)c2ccccc2NC)sc(C(=O)N(C)C)c1C,i,i,i,i,i
CC(=O)Nc1ccc(C(=O)NC(CC(=O)O)c2ccc(Cl)cc2)cc1 (stereo unspecified),i,i,i,i,i
CC(=O)N1N=C(c2ccccc2)CC1c1cn(Cc2ccccc2)c2ccccc12 (stereo unspecified),i,i,i,i,-4.6*
CSc1ccc(/C=C2/C(=N)N3N=C(CC(=O)N4CCCC4)SC3=NC2=O)cc1,31*,i,i,i,i
COc1ccc(CCNC(=O)CSc2nnc3ccc(-c4cccnc4)nn23)cc1OC,i,i,i,i,i
O=C1CC2(CCCCC2)Oc2ccc(Cl)cc21,i,i,i,i,i
CCN(c1ccccc1)S(=O)(=O)c1ccc(C(=O)N(CCN(C)C)c2nc3c(F)cc(F)cc3s2)cc1,i,14*,i,i,i
CCCn1c(=O)c(C(=O)NNC(=O)c2ccc(Cl)cc2Cl)c(O)c2ccccc21,38*,i,i,i,i
CC(=O)c1c(O)c(C)c(-c2ccccc2)n(-c2ccccc2)c1=O,i,i,i,i,i
COc1ccc(NC(=O)c2cc(S(=O)(=O)N3CCCCC3)ccc2N2CCCCC2)cn1,i,i,-7*,i,i
COc1cc(/C=C(/Sc2nnc(-c3ccc(F)cc3)o2)C(=O)O)ccc1OC(F)F,i,i,i,i,i
CC(C)(C)c1ccc(OCC(O)CSc2ncn[nH]2)cc1 (stereo unspecified),i,i,i,i,i
O=C(CCc1ccccc1)NNC(=O)c1ccc(Cl)cc1,i,i,i,i,i
COc1ccc(-n2c(COc3ccc(C)cc3)n[nH]c2=S)cc1,i,i,i,i,i
CCOc1ccccc1NC(=O)CN(c1ccc(C)cc1)S(=O)(=O)c1c(C)n[nH]c1C,i,i,i,i,i
COc1ccc(N2C(=O)CCC(C(=O)N3CCCCC3)C2c2ccc(F)cc2)cc1 (stereo unspecified),i,i,i,i,i
O=C(c1ccco1)N1CCN(C(c2cccs2)c2nnnn2C2CCCCC2)CC1 (stereo unspecified),i,i,-7.6*,i,i
CC1CC1C(=O)OCC(=O)NNC(=O)COc1ccc(Br)cc1 (stereo unspecified),i,i,i,i,-6.5*
S=C(Nc1cccc(Cl)c1)Nc1ccccc1Oc1ccccc1,i,i,i,i,-5.8*
CC(C)c1ccc(Nc2nnns2)cc1,i,i,i,i,i
CN1C(=O)/C(=C/c2ccccc2OCc2cccc(F)c2)N(C)C1=S,i,i,-9.9*,i,i
O=C1/C(=C/c2ccccn2)COc2ccccc21,i,i,i,6.7*,i
CCOc1ccc(-c2nnc(SCC(=O)NC(C)(C)C)nc2-c2ccc(OCC)c(OC)c2)cc1OC,i,i,i,i,i
CN(C)c1ccc(C(CNC(=O)c2ccco2)N2CCCC2)cc1 (stereo unspecified),i,i,i,i,i
